Experimental data published in ChEMBL document CHEMBL2046388, “Synthesis and biological evaluation of novel anticancer bivalent colchicine-tubulizine hybrids” (Bioorg Med Chem, 2012).
Activity calls are given as the source filed them. The rule behind the calls is not given here.

Legend:
HBL-100 = test: Antiproliferative activity against human HBL100 after 72 hrs by MTT assay; format: functional, cell-based; conditions: HBL-100, 72 h
Ovis aries [1] = organism: Ovis aries; test: Inhibition of sheep tubulin assembly assessed as half inhibitory molar ratio of compound to tubulin by DAPI fluorometric assay; design: unit not given here
Outline: (§1)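 Lamb brain tubulin (ammonium sulfate fractionation, ion-exchange chromatography; quantified at 275 nm) was polymerized at 37 °C, started by warming, with DAPI in 20 mM sodium phosphate, 1 mM EGTA, 10 mM MgCl2, 3.4 M glycerol, pH 6.5, with DMSO under 1%. DAPI fluorescence was followed over time, and % inhibition was plotted against the ligand:tubulin molar ratio. Run in triplicate.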

[2] = Lipophilicity, log D of the compound; format: physicochemical; conditions: octanol/water
Ovis aries [3] = organism: Ovis aries; test: Inhibition of sheep tubulin polymerization at 1 to 30 uM by DAPI fluorometric assay; outline: as §1

SMILES | INH (Ovis aries [1]) | logD [2] | inhibition (Ovis aries [3]) | IC50 (HBL-100) [nM]
COc1ccc(CNc2nc(NCCO)nc(NCc3ccc(OC)cc3)n2)cc1 | 0.34 | – | – | 3140
COc1ccc(CNc2nc(NCc3ccc(OC)cc3)nc(NCc3cn(CCCCCCCCCC(=O)N[C@H]4CCc5cc(OC)c(OC)c(OC)c5-c5ccc(OC)c(=O)cc54)nn3)n2)cc1 | 0.99 | 8.465 | – | 699
COc1ccc(CNc2nc(NCCOC(=O)COCCOCCOCCOCCOCCOCCOCCOCCOCCOCCOCC(=O)N[C@H]3CCc4cc(OC)c(OC)c(OC)c4-c4ccc(OC)c(=O)cc43)nc(NCc3ccc(OC)cc3)n2)cc1 | 3.44 | 2.568 | – | 2930
COc1ccc(CNc2nc(NCCOC(=O)CCCCCCCCCCCCCCCc3cn(CCCCCC(=O)N[C@H]4CCc5cc(OC)c(OC)c(OC)c5-c5ccc(OC)c(=O)cc54)nn3)nc(NCc3ccc(OC)cc3)n2)cc1 | 2.75 | 9.814 | – | 599

Continued, in another order:

INH (Ovis aries [1]) | logD [2] | inhibition (Ovis aries [3]) | SMILES | IC50 (HBL-100) [nM]
0.41 | 5.591 | – | COc1ccc(CNc2nc(NCCOC(=O)CCCCc3cn(CCC(=O)N[C@H]4CCc5cc(OC)c(OC)c(OC)c5-c5ccc(OC)c(=O)cc54)nn3)nc(NCc3ccc(OC)cc3)n2)cc1 | 1620
0.48 | 4.815 | – | COc1ccc(CNc2nc(NCCOC(=O)CCc3cn(CCC(=O)N[C@H]4CCc5cc(OC)c(OC)c(OC)c5-c5ccc(OC)c(=O)cc54)nn3)nc(NCc3ccc(OC)cc3)n2)cc1 | 2590
0.71 | 7.612 | Active | COc1ccc(CNc2nc(NCCOC(=O)CCCCCCCCc3cn(CCC(=O)N[C@H]4CCc5cc(OC)c(OC)c(OC)c5-c5ccc(OC)c(=O)cc54)nn3)nc(NCc3ccc(OC)cc3)n2)cc1 | 687
0.48 | 6.367 | – | COc1ccc(CNc2nc(NCCOC(=O)CCCc3cn(CCCCCC(=O)N[C@H]4CCc5cc(OC)c(OC)c(OC)c5-c5ccc(OC)c(=O)cc54)nn3)nc(NCc3ccc(OC)cc3)n2)cc1 | 1860
3.4 | 8.738 | – | COc1ccc(CNc2nc(NCCOC(=O)CCCc3cn(CCCCCCCCCC(=O)N[C@H]4CCc5cc(OC)c(OC)c(OC)c5-c5ccc(OC)c(=O)cc54)nn3)nc(NCc3ccc(OC)cc3)n2)cc1 | 1010
